Compound activity (PubChem)
This is a sample that favours compounds with a hit; in the whole collection about 1.9% have one here.
procasp7 counter – procaspase-7 activators, primary screen, counter-screen for procaspase-3 activator project, biochemical, absorbance, HTS, human; recombinant procaspase-7, Ac-DEVD-pNA absorbance 405 nm; D23A/D198A/D206A triple mutant, cannot self-cleave; scale: DMSO 0, 5 µM enzyme 100; activation, % at 8.5 µM; actives 0.093% (n = 330,000); AID 463210, 2010;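 active = percent activation above the screen-wide mean plus 3 SD, cut at about 25% in these data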
Target sequence (P55210 whole entry D23A/D198A/D206A): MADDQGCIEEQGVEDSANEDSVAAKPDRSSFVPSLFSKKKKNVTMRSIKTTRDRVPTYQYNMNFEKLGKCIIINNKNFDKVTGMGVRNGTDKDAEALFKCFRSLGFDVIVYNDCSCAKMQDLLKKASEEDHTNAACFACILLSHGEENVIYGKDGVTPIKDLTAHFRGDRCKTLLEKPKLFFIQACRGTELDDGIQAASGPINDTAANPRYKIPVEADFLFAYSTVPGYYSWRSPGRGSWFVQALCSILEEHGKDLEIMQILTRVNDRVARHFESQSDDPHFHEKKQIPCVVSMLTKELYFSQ
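signal = Epi-absorbance of released pNA at 405 nm, two timepoints | assay system = Uncleavable procaspase-7 mutant enzyme | reagent = Ac-DEVD-pNA substrate, 400 µM as added | times = 1 h enzyme–compound preincubation and 2 h substrate reaction, both 25 °C | benchmarks = low DMSO alone, high DMSO plus 5 µM PC-7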
sPLA2-III inh – human group III sPLA2 inhibitors, primary screen, biochemical, QFRET, BODIPY PC-A2 liposome substrate; AID 743126, 2013; inhibition, % at 12.2 µM; Group 3 secretory phospholipase A2 (Homo sapiens), Q9NZ20; QFRET BODIPY PC-A2 liposome hydrolysis, fluorescence; actives 0.56% (n = 370,000);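 active = inhibition above mean plus 3 SD of compounds lying within the high and low control bounds, cut at about 19% in these data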
PLC-gamma1 inh – PLC-gamma1 enzyme inhibitors, primary screen, biochemical, fluorescence, purified enzyme | actives 0.84% (n = 370,000) | inhibition, % at 12.2 µM | 1-phosphatidylinositol 4,5-bisphosphate phosphodiesterase gamma-1 (Homo sapiens), P19174 | fluorogenic substrate
proCasp3 act – activators of human procaspase-3 D3A mutant, primary screen, biochemical, absorbance, PC-3 D3A mutant, single concentration; Caspase-3 (Homo sapiens), P42574; recombinant procaspase-3 D3A, Ac-DEVD-pNA absorbance 405 nm; activation, % at 8.5 µM; actives 0.11% (n = 330,000);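 active = activation above the mean of all tested compounds plus 3 SD, cut at about 21% in these data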
Target sequence (P42574 whole entry D9A/D28A/D175A): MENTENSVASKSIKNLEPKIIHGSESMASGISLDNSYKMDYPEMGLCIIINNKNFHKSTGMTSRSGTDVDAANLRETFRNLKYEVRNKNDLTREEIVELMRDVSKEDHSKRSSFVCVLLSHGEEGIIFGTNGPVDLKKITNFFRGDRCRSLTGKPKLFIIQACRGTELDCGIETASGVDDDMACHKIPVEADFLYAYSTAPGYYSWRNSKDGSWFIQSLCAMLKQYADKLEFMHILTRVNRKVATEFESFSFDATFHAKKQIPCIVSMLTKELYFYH
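Assay system: Autoprocessing-dead procaspase-3 D3A mutant enzyme; also added: Ac-DEVD-pNA; doses: one concentration, 8.5 µM nominal, 0.8% DMSO; times: 1 h compound preincubation, 2 h substrate hydrolysis at 25 °C; technique: 405 nm absorbance of p-nitroaniline, reads at 0 and 120 min; measure: % activation between DMSO and enzyme-spiked controls; repeats: single replicate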
Arr AP2 block – inhibitors of beta-arrestin/AP2 binding, primary screen, biochemical, GPCR trafficking, flow cytometry; FITC-arrestin peptide / GST-AP2 beads; AP2 beta2 appendage carries R879A mutation; beta-arrestin 1 C-terminal peptide binding to AP2 beta2-adaptin appendage (human); actives 0.31% (n = 340,000); inhibition, % at 10 µM;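 active = inhibition above a set limit, near 3 SD of compounds lacking own fluorescence, cut at about 54% in these data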
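Assay system: GST-AP2 R879A bound to glutathione beads, E. coli-expressed; Medium: PBS with 0.05% Tween 20 and 0.1% BSA; Also added: fluorescein-tagged arrestin peptide at 50 nM final; Timing: 12 min plus 1 h, RT; Measured by: flow cytometry, FL1 (488/535 nm); Evaluation: percent drop in bead-associated FITC signal.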
PLC-beta3 inh – human PLC-beta3 inhibitors, primary screen, biochemical, fluorescence. actives 0.18% (n = 370,000). AID 720704, 2013. 1-phosphatidylinositol 4,5-bisphosphate phosphodiesterase beta-3 (Homo sapiens), Q01970. inhibition, % at 12.2 µM. Purified PLC-beta3, fluorogenic substrate; in the data active = inhibition above about 11%
PLCgamma1 ctr – PLC-gamma1 enzyme inhibitors, counter-screen for PLC-beta3 inhibitor project, biochemical, fluorescence | shares compounds with PLC-gamma1 inh | purified PLC-gamma1, fluorogenic substrate | inhibition, % at 12.3 µM | actives 3.1% (n = 3,300) | AID 743258, 2014
PLCb3 confirm – PLC-beta3 inhibitor confirmation, biochemical, fluorescence, purified enzyme; shares compounds with PLC-gamma1 inh; fluorogenic substrate fluorescence; inhibition, % at 12.3 µM; actives 1% (n = 3,300); in the data active = inhibition above about 11%
Each line names hits and unclear results; the compound was inactive in the other large screens (follow-up assays come after a bar, where shown). Rule as the data show it, unless noted: active = inhibition above about 9.5%; inactive = the rest.

COc1cc(C(=O)NCc2ccc(C)cc2)ccc1OC(F)F	PLC-gamma1 inh 9.7 | PLCgamma1 ctr inactive | PLCb3 confirm inactive
CC(c1nnc(SCn2nnc3ccccc3c2=O)n1-c1ccc(Cl)cc1)N(C)C (stereo not given)	PLC-beta3 inh 12 | PLCgamma1 ctr inactive | PLCb3 confirm inactive
CCOC(=O)CC1(C)Oc2ccccc2N1S(=O)(=O)c1ccc(C)cc1 (stereo not given)	PLC-gamma1 inh 9.8 (no result: procasp7 counter, proCasp3 act, Arr AP2 block) | PLCgamma1 ctr inactive | PLCb3 confirm inactive
Clc1cccc2sc(N3CCN(c4ccccc4)CC3)nc12	PLC-gamma1 inh 11 | PLCgamma1 ctr inactive | PLCb3 confirm inactive
CCCCc1ccc2nc(NC(=O)c3ccc(Br)o3)sc2c1	none (no result: procasp7 counter, proCasp3 act, Arr AP2 block)
O=C(Cc1ccc(NC2=NC3CS(=O)(=O)CC3S2)cc1)NCc1ccc(Cl)cc1 (stereo not given)	PLC-gamma1 inh 11.4 | PLCgamma1 ctr inactive | PLCb3 confirm inactive
CCOc1ccc(NC(=O)C2CCN(c3nnnn3-c3ccccc3)CC2)cc1	PLC-gamma1 inh 10 | PLCgamma1 ctr inactive | PLCb3 confirm inactive
CCOC(=O)N1CCN(C(=O)c2ccc(N(Cc3ccc(C)cc3)S(C)(=O)=O)cc2)CC1	PLC-gamma1 inh 11.7 | PLCgamma1 ctr inactive | PLCb3 confirm inactive
CCOC(=O)C(Cc1ccccc1)P(=O)(OCC)OCC (stereo not given)	none (no result: procasp7 counter, proCasp3 act, Arr AP2 block)
CCOc1ccc(NC(=O)c2cccc(NC3=NC4CS(=O)(=O)CC4S3)c2)cc1 (stereo not given)	PLC-gamma1 inh 9.9 | PLCgamma1 ctr inactive | PLCb3 confirm inactive
CC(=O)N1CCN(c2cc(-c3ccco3)nc3cc(-c4ccccc4)nn23)CC1	none (no result: procasp7 counter, proCasp3 act, Arr AP2 block)
CCN(C(=O)[C@@H]1CC(=O)O[C@@H]1c1ccccc1)c1ccccc1	none (no result: procasp7 counter, proCasp3 act, Arr AP2 block)
CCc1c(C(=O)NNC(=S)NCc2ccccc2)csc1C	none
O=S(=O)(c1cc(O)ccc1O)c1cccc2c(S(=O)(=O)c3cc(O)ccc3O)cccc12	PLC-gamma1 inh 10.1 | PLCgamma1 ctr inactive | PLCb3 confirm inactive
COc1ccc(CCN2CC(C(=O)NCc3ccccc3)CCC2=O)cc1 (stereo not given)	none
COCCCNC(=O)C[C@H]1C[C@@]2(C(=O)OC)C(=C[C@H](COCc3ccccc3)O[C@@H]2C)N(Cc2cccc3ccccc23)C1=O	none (no result: procasp7 counter, proCasp3 act, Arr AP2 block)
CC[C@@]1(c2ccc(C)cc2)C(=O)N(C(=O)OC)N1C(=O)OC	none (no result: procasp7 counter, proCasp3 act, Arr AP2 block)
Cc1cc(C(F)F)n2nc(C(=O)Nc3ccc(S(=O)(=O)N4CCCCCC4)cc3)nc2n1	PLC-gamma1 inh 9.9 | PLCgamma1 ctr inactive | PLCb3 confirm inactive
CC(=O)N1CCN(C(=O)CSc2cc(C)c(Br)cc2C)CC1	none
Cc1ccc(-c2nnn(CC(=O)Nc3ccccc3N3CCOCC3)n2)cc1	PLC-gamma1 inh 11 | PLCgamma1 ctr inactive | PLCb3 confirm inactive
CC(=O)c1c(C)[nH]c(C(=O)OCC(=O)c2ccc3c(c2)NC(=O)CO3)c1C	none
O=C(COC(=O)c1cc(-c2cccs2)nn1-c1ccccc1)Nc1cccc([N+](=O)[O-])c1	none
COc1ccc(C(=O)N2CCC(C(=O)Nc3ccc4c(c3)OCCO4)CC2)cc1	PLC-beta3 inh 12 | PLCgamma1 ctr inactive | PLCb3 confirm inactive
COc1ccc(NC(=O)CN(C)C(=O)C2CC(=O)N(Cc3ccc(C)cc3)C2)cc1 (stereo not given)	PLC-gamma1 inh 12 | PLCgamma1 ctr inactive | PLCb3 confirm inactive
Cc1cc(C)cc(Nc2nc3ccccc3c(=O)[nH]2)c1	none
CC(=O)c1cccc(NC(=O)N2CCCC2C(=O)Nc2ccc3c(c2)OCO3)c1 (stereo not given)	none
CC(C)C12CN3CC(C(C)C)(CN(C1)C3c1ccc3c(c1)OCO3)C2=O (stereo not given)	PLC-beta3 inh 12.3 | PLCgamma1 ctr inactive | PLCb3 confirm inactive
